Source: PubChem BioAssay
RAD52 anneal inh: RAD52 DNA annealing inhibitors, primary screen, biochemical, FRET, single point, set 2; inhibition, % at 18.7 µM; 0.46% of 360,000 active; AID 651710, 2012; DNA repair protein RAD52 homolog (Homo sapiens), P43351; recombinant RAD52 DNA annealing, FRET fluorescence;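 active = every replicate showing at least 50% inhibition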
Target sequence (P43351 whole entry, looked up): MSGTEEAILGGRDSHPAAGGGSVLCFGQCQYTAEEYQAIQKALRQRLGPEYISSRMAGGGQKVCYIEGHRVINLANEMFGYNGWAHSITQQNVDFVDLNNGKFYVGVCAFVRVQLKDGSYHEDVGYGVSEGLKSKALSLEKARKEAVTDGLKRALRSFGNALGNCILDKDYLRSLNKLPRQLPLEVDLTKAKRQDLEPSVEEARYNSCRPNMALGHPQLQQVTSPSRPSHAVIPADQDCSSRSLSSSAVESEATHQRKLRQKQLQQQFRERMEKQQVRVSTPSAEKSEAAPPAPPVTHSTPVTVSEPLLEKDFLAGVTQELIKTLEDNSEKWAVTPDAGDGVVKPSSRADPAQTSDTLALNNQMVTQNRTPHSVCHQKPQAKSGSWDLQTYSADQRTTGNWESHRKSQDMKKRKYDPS
S100A4 inh HTS: inhibitors of S100A4-myosin IIA peptide binding, primary screen, biochemical, fluorescence polarization, TAMRA-MyoIIA peptide; inhibition, % at 10.7 µM; 0.14% of 360,000 active; Protein S100-A4 (Homo sapiens), P26447;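 active = mean inhibition of at least 70% across replicates, with every replicate also reaching that level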
Target sequence (P26447 whole entry, looked up): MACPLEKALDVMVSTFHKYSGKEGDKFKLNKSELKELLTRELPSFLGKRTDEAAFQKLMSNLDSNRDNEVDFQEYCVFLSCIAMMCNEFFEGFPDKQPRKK
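Material: S100A4 monomer protein | Medium: HEPES pH 7.2 with CaCl2, KCl, NaCl, DTT, Triton | Reagent: Labelled myosin peptide probe, 5 nM | Doses: One dose per compound | Times: 5 min incubation before reading | Benchmarks: Neutral control DMSO, positive control TFP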
MLL AF4-AF9 inh: inhibitors of AF4 peptide binding to AF9, primary screen, biochemical, AlphaScreen, biotin-AF4 peptide, FLAG-AF9, single point; Protein AF-9 (Homo sapiens), P42568; inhibition, % at 10 µM; 0.47% of 350,000 active; AID 651704, 2012;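 active = every replicate reaching a set inhibition limit, whatever the replicate mean, cut at about 25% in these data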;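 also: 0% = plate neutral control median and 100% = total signal loss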
RAD54 branch: inhibitors of human RAD54 branch migration, primary screen, biochemical, fluorescence, single point | DNA repair and recombination protein RAD54-like (Homo sapiens), Q92698 | RAD54 Holliday junction branch migration, FAM/BHQ fluorescence | inhibition, % at 10.4 µM | 0.14% of 360,000 active | AID 602329, 2012;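 active = mean normalized replicate activity at least 40 and at least half of replicates scoring 40 or more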;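 also: 0% = median of neutral control wells and 100% = median of positive control wells; inhibitors cause a drop in the FAM fluorescence signal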
INS-1E GSIS act: GLuc luminescence reporter in INS-1E cells, primary screen for activators of glucose-dependent secretion of insulin; activation, % at 16.6 µM; AID 743287, 2014; 0.61% of 370,000 active; INS-1E GLuc reporter insulin secretion, 2-3 h;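 active = lowest replicate activation of at least 40%, so every replicate reaches that level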;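 also: 0% = median of neutral control wells and 100% = median of IBMX positive control wells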
* marks the source's active call; other numbers are inactive results; nt = no result shown; ! = not confirmed by another sample. Hits are enriched below; roughly 1.3% of the tested compounds scored in any of these assays.

SMILES	RAD52 anneal inh	S100A4 inh HTS	MLL AF4-AF9 inh	RAD54 branch	INS-1E GSIS act
COCCn1c(=NC(=O)c2cc(Cl)sc2Cl)sc2cc(S(N)(=O)=O)ccc21	nt	nt	nt	-4	170*
O=C(CC1c2ccccc2Oc2ccccc21)Nc1ccccc1F	nt	nt	nt	-5	-18
Cc1cc([N+](=O)[O-])ccc1N	-7	1	-5	nt	42*
Cc1ccccc1S(=O)(=O)N1[C@@H]2CNC[C@H]1C2c1ccc(/C=C/c2ccccc2)cc1 (some centres undefined)	51*!	-17	1	nt	11
Cc1ccccc1-c1ccc(C2[C@@H]3CN(S(=O)(=O)c4ccccc4C)C[C@H]2N3)cc1 (some centres undefined)	72*!	-25	-5	nt	179*!
O=C(C[C@@H]1CC[C@@H]2[C@H](COC[C@@H](O)CN2C(=O)Nc2ccc(Cl)cc2)O1)N1CCCCC1	4	9	1	-5	-17
CCCCCCCCN1C(=O)[C@@H](CC(=O)N2CCOCC2)C[C@@]2(C(=O)OC)C1=C[C@H](C1CCCC1)O[C@@H]2C	-6	-3	0	nt	nt
O=C(CC1c2ccccc2Oc2ccccc21)Nc1ccccc1C(F)(F)F	nt	nt	nt	nt	102*
Cc1ccc(S(=O)(=O)Nc2cccc3c2O[C@@H](CN(C)Cc2ccc(C(F)(F)F)cc2)[C@H](C)CN([C@@H](C)CO)C3=O)cc1	-7	3	5	0	-14
CCc1ccc(OCC(=O)NC(=S)Nc2ccc(C(C)=O)cc2)c(Br)c1	-4	5	0	7	8
COc1cc(C(=O)OCc2cc(=O)c(O)co2)ccc1OC(F)F	-8	1	5	nt	52*
CCN1CCN(c2nc3c(C)cccn3c(=O)c2/C=C(\C#N)S(=O)(=O)c2ccc(Cl)cc2)CC1	-161	-11	30*	nt	-4
CC/C(O)=C1\C(=O)CC(c2ccccc2)CC1=NC(C)C (centres undefined)	nt	nt	nt	-13	63*
Cn1cc(SCC(=O)NC2CCCC2)c2ccccc21	-17	87*	-2	-11	37
Cc1cc(C(=O)Nc2cccc3c2O[C@H](CN(C)CC2CCCCC2)[C@@H](C)CN([C@H](C)CO)C3=O)n(C)n1	5	-16	-15	-4	2
COc1cccc(-c2ccc(C3[C@@H]4CN(S(=O)(=O)c5ccccc5C)C[C@H]3N4)cc2)c1 (some centres undefined)	73*!	-3	0	nt	14
CC1CCN(C(C(=O)Nc2ccc3c(c2)OCO3)c2ccccc2)CC1 (centres undefined)	-2	-1	52*	5	nt
COc1ccc(C#Cc2ccc([C@H]3[C@@H](CO)N4CCCCN(C(=O)Nc5cccc(F)c5)C[C@H]34)cc2)cc1	nt	nt	nt	51*	-2
COc1cc(Br)cc(/C=N/NC(=O)Cc2ccccc2)c1O	-3	8	79*	nt	5
CO[C@@H]1CN(C)C(=O)c2ccc(NC(=O)c3ccccc3F)cc2OC[C@@H](C)N(C(=O)c2ccccc2F)C[C@H]1C	-12	-16	0	-13	-25
Cc1cc(C)nc(NC(N)=NCCc2ccccc2)n1	-7	0	-1	-12	nt
O=C(NC(c1ccc(F)cc1)c1ccc2ccccc2n1)C1CCN(Cc2ccc3ccccc3n2)CC1 (centres undefined)	4	-2	1	-5	-11
Cc1nc2ccccc2nc1N1CCCCC1	nt	nt	nt	4	nt
CC(C)(C)C1=Nn2c(nnc2C2CCCCC2)SC1	nt	nt	nt	3	81*
Cc1c(NC(=S)N/C(=N/S(=O)(=O)c2ccc(Cl)cc2)c2ccccc2)c(=O)n(-c2ccccc2)n1C	6	0	-20	2	nt
SMILES	RAD52 anneal inh	S100A4 inh HTS	MLL AF4-AF9 inh	RAD54 branch	INS-1E GSIS act
COc1ccc(CCNC(=O)COC(=O)Cn2cnc3ccccc32)cc1OC	-8	3	0	nt	57*
CC(C)NC(=O)Nc1ccc2c(c1)C(=O)N([C@H](C)CO)C[C@H](C)[C@@H](CN(C)C(=O)Nc1ccc3c(c1)OCO3)OCCCC[C@H](C)O2	-8	12	-2	6	3
c1cc(-c2ccc(C3[C@H]4CNC[C@@H]3N4CC3CCOCC3)cc2)ccn1 (some centres undefined)	-14	10	3	nt	6
C(=C\c1nc(N2CCCC2)c2ccccc2n1)/c1ccccc1	nt	nt	nt	nt	-38
COc1cccc(NC(=O)Nc2ccc3c(c2)C(=O)N(C)C[C@@H](OC)[C@H](C)CN[C@@H](C)CO3)c1	54*	-8	13	11	-2
COCCN(C(=O)COC(=O)Cc1cccc(OC)c1)c1c(N)n(CC(C)C)c(=O)[nH]c1=O	-14	-2	-1	nt	53*
CCOC(=O)N1CCN(C(=O)C2CCN(c3nnc(-n4cccc4)s3)CC2)CC1	-10	-2	3	-3	-1
CO[C@@H]1CN(C)C(=O)c2cc(NC(C)=O)ccc2OC[C@@H](C)N(CC2CC2)C[C@@H]1C	2	-14	-1	-2	-2
C[C@@H]1CN([C@@H](C)CO)C(=O)c2cc(NC(=O)C3CCCCC3)ccc2O[C@@H]1CN(C)C	-3	-30	-2	9	-3
Cc1nc(NC2=NCN(CCCN3CCOCC3)CN2)nc2c(C)cccc12	nt	nt	nt	81*	nt
CS(=O)(=O)N1CCCCC1c1cc(C(=O)Nc2cccc(C#N)c2)no1 (centres undefined)	-6	6	-1	0	41*
C[C@@H]1CN([C@@H](C)CO)C(=O)c2cc(N(C)C)ccc2O[C@H]1CN(C)Cc1ccc(-c2ccccc2)cc1	7	-4	34*	-11	-8
CCNC(=O)[C@@H]1[C@@H](CO)[C@@H]2Cn3c(ccc(C4=CCCCC4)c3=O)[C@@H]2N1C(=O)c1cnccn1	14	-3	5	-10	-1
